Source: PubChem (several laboratories)
sPLA2-III inh – Blocks human group III sPLA2 activity; hit rate 0.56% among 370,000; QFRET BODIPY PC-A2 liposome hydrolysis, fluorescence; inhibition, % at 12.2 µM;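 active means inhibition above mean plus 3 SD of compounds lying within the high and low control bounds, cut at about 19% in these data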
ASAP1 inh – ASAP1 ArfGAP inhibition. ASAP1-stimulated ARF1 GTP hydrolysis, GDP FP detection. inhibition, % at 16.5 µM. hit rate 0.19% among 360,000; in the data active means inhibition above about 25%
Target sequence (Q9ULH1 325-724 limits assumed): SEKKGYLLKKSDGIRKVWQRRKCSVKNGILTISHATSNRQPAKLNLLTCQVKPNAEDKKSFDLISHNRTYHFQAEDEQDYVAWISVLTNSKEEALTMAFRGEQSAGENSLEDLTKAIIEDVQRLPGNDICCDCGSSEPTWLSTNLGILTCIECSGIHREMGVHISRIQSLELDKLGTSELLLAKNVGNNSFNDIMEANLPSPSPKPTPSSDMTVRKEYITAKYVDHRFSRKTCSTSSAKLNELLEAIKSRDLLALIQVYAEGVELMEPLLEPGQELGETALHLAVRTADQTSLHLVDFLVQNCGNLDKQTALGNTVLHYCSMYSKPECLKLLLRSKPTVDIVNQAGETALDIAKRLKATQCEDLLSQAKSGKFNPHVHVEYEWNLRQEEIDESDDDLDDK
SKKanGAS inh – inhibitors of SKKanGAS S. pyogenes growth in kanamycin (SK-promoter or general growth effect) | AID 1662 | BacTiter-Glo, 6 h | hit rate 1.3% among 300,000 | inhibition, % at 7.5 µM;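 active means mean replicate score, as percent of positive control median, at least 50; inconclusive means mean below 50 but one replicate at or above 50; inactive means mean and every replicate below 50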;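 further: strain carries kanamycin resistance gene driven by streptokinase promoter and grows in 40 µg/ml kanamycin; loss of luminescence reflects streptokinase promoter inhibition or plain growth inhibition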
Calb FLC – C. albicans growth modulation with fluconazole | C. albicans CaCi-2 + fluconazole, Alamar Blue growth, 48 h | growth inhibition, % (concentration not given with the values) | hit rate 0.57% among 300,000;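 active means growth inhibition above about 58% in most replicates, limit read from the data, passing the limit was not always enough; inconclusive means exactly half the replicates above a set limit; inactive means most replicates below a set limit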;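 further: all wells also contain fluconazole at 8 µg/ml as a sub-toxic cotreatment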
ARFGAP1 inh – inhibitors of rat ARFGAP1; Q62848; Arfgap1-stimulated ARF1 GTP hydrolysis, GDP FP detection; inhibition, % at 16.5 µM; hit rate 0.26% among 360,000; AID 651572;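 active means inhibition above a per-plate limit, mean inhibition of low control wells plus 3 SD, cut at about 25% in these data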
Target sequence (Q62848 1-136 limits assumed): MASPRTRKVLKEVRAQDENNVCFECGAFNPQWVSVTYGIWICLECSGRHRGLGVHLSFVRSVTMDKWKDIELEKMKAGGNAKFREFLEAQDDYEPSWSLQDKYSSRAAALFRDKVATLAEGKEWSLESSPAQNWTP
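Material: rat Arfgap1 GAP domain (His6, aa 1-136), purified enzyme. Also added: human ARF1(Δ1-17)-GTP substrate. Compound dosing: 16.5 µM single point, 1.26% DMSO. Timing: enzyme reaction 120 min at 25 °C after 20 min preincubation. Signal: GDP detection by fluorescence polarization. Read-out basis: percent inhibition of GAP-stimulated GDP formation, scaled between DMSO and no-Arfgap1 medians.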
Large screens that a line does not name were inactive. In the library only some 2.3% were active in any assay of this set; here they are far more common.

c1ccc(Nc2nc(NCC3CCCO3)c3ccccc3n2)cc1 (centres undefined)	Calb FLC inconclusive
C=CCN(CC#Cc1ccc(C(F)(F)F)cc1)CC=C	none (no result: ASAP1 inh, SKKanGAS inh, Calb FLC, ARFGAP1 inh)
CCOc1ccc(-n2c(-c3ccccc3)c[n+]3c2CCC3)cc1	none
O=[N+]([O-])c1cccnc1N1CCC(c2cc(-c3ccc(Cl)cc3Cl)n[nH]2)CC1	SKKanGAS inh 80.4
O=C(NCCc1ccccc1Cl)[C@@H]1CCCN1C(=O)[C@@H](NS(=O)(=O)c1ccc(F)cc1F)C1CCCCC1	none (no result: SKKanGAS inh, Calb FLC)
CCc1nnc(NC(=O)c2ccc(S(=O)(=O)N(C)c3ccccc3)cc2)o1	SKKanGAS inh 52
O=C(O)c1ccc(C=NNC(=O)c2cccc3ccccc23)cc1	none (no result: SKKanGAS inh, Calb FLC)
CC(=O)/C(N=Nc1c(C)n(C)n(-c2ccccc2)c1=O)=C(\C)O	none
COC(=O)[C@]12C[C@H](CC(=O)N3CCSCC3)C(=O)N(Cc3cccc4ccccc34)C1=C[C@H](C(C)C)O[C@@H]2C1CC1	none (no result: ASAP1 inh, SKKanGAS inh, Calb FLC, ARFGAP1 inh)
CCn1c(SCC(=O)Nc2nc(-c3ccc(C)cc3)cs2)nnc1-c1ccccc1O	SKKanGAS inh 54.9
CC(=O)c1cc(-c2ccc(-c3cc(C(=O)O)c4ccccc4n3)cc2)c(=O)n2c1CCC2	none (no result: ASAP1 inh, SKKanGAS inh, Calb FLC, ARFGAP1 inh)
Cc1cccc(NC(=O)Nc2ccccc2C(=O)N2CCCC2)c1	none (no result: ASAP1 inh, SKKanGAS inh, Calb FLC, ARFGAP1 inh)
Cc1nnc(NC(=O)c2ccc(S(=O)(=O)N(C)Cc3ccccc3)cc2)o1	SKKanGAS inh inconclusive, Calb FLC 87 (no result: sPLA2-III inh, ASAP1 inh, ARFGAP1 inh)
Cc1ccc2c(c1)N(CCCC(=O)N(C)Cc1ccccc1Cl)C(=O)CO2	none (no result: ASAP1 inh, SKKanGAS inh, Calb FLC, ARFGAP1 inh)
O=C(CCl)N1c2ccccc2CCc2ccccc21	Calb FLC 84.0
O=C(N/N=C\c1c(O)ccc2ccccc12)c1ccc(O)cc1	SKKanGAS inh 107
COc1ccc2c(c1)CN1C(=O)N(CC(C)C)S(=O)(=O)CC21 (centres undefined)	none (no result: ASAP1 inh, SKKanGAS inh, Calb FLC, ARFGAP1 inh)
CCCNC(=O)N1[C@@H](CO)[C@H](c2ccc(C3=CCCC3)cc2)[C@@H]1CN(CC)S(=O)(=O)c1ccccc1[N+](=O)[O-]	none (no result: ASAP1 inh, SKKanGAS inh, Calb FLC, ARFGAP1 inh)
CCc1nnc(NC(=O)c2cccc(C(=O)Nc3nnc(CC)s3)n2)s1	SKKanGAS inh 99
COc1ccc(OC)c(-c2cc(C3CCN(c4ncccc4[N+](=O)[O-])CC3)[nH]n2)c1	SKKanGAS inh 57.1
CC(=O)OCCCN1C(=O)CCC12CCC(C)CC2 (centres undefined)	none (no result: ASAP1 inh, SKKanGAS inh, Calb FLC, ARFGAP1 inh)
COc1ccc(CN(CCN2CCOCC2)C(=O)c2cc(F)cc(F)c2)cc1OC	none (no result: ASAP1 inh, SKKanGAS inh, Calb FLC, ARFGAP1 inh)
O=C(N/N=C/c1ccc(O)cc1)c1cc(-c2ccccc2)nc2ccccc12	none
COC(=O)c1ccc(NC(=O)Nc2ccc([N+](=O)[O-])cc2)cc1	SKKanGAS inh 51
O=C(NCc1cccnc1)c1cc(C2CCCCN2S(=O)(=O)Cc2ccccc2)on1 (centres undefined)	none (no result: SKKanGAS inh, Calb FLC)
C=C(C)COc1ccc(-c2n[nH]c(C)c2-c2ccc(Br)cc2)c(O)c1	SKKanGAS inh 99
O=C(N[C@H](C(=O)N1CCC[C@H]1C(=O)NC1CCCC1)C1CCCCC1)c1nccs1	none (no result: SKKanGAS inh, Calb FLC)
O=C(CCCl)N(Cc1nc2ccccc2c(=O)[nH]1)Cc1cccs1	Calb FLC 56.2
CC(=O)N1CCc2c(sc(NC(=O)c3ccc([N+](=O)[O-])o3)c2C(N)=O)C1	ARFGAP1 inh 27 (no result: SKKanGAS inh, Calb FLC)
S=c1[nH]nc(-c2ccccc2)n1/N=C/c1cccs1	Calb FLC 104.7 (no result: sPLA2-III inh, ASAP1 inh, ARFGAP1 inh)
O=C(N/N=C/c1cc([N+](=O)[O-])cc(Br)c1O)C12CC3CCC(CC(C3)C1)C2	SKKanGAS inh 50.8
O=S1(=O)C=CCN1Cc1cn(Cc2ccc(F)cc2)nn1	none (no result: ASAP1 inh, SKKanGAS inh, Calb FLC, ARFGAP1 inh)
Cc1cccc(NC(=S)N/N=C/c2ccc([N+](=O)[O-])s2)c1	SKKanGAS inh 101
CNC[C@H](CC1CCCCC1)NC[C@H](Cc1ccccc1)NCCC12CC3CC(CC(C3)C1)C2	SKKanGAS inh 98, Calb FLC 91
c1ccc(CN2CCCC3CC2c2ccccc23)cc1 (centres undefined)	none (no result: SKKanGAS inh, Calb FLC)
O=C(CSc1ncnc2scc(-c3ccc(Cl)cc3)c12)Nc1ccccc1-c1ccccc1	none (no result: ASAP1 inh, SKKanGAS inh, Calb FLC, ARFGAP1 inh)
CC(=O)c1cnc(Nc2cccc(Cl)c2Cl)s1	Calb FLC 79
CC(=O)c1ccc(N2CCN(c3ccccc3O)CC2)c([N+](=O)[O-])c1	none
Cc1cccc(NC(=O)/C=C/c2ccc([N+](=O)[O-])s2)c1	none
Cc1ccc(NC2=CC(=O)C(=O)c3ccccc32)cc1	Calb FLC 100.5
O=C(NN=Cc1cccc(O)c1O)c1ccccc1	none (no result: SKKanGAS inh, Calb FLC)
C[C@H](O)[C@@H]1CN2CCc3c([nH]c4cccc(-c5ccccc5)c34)[C@@H]2C[C@@H]1N(C)C(=O)C1CCCCC1	none (no result: ASAP1 inh, SKKanGAS inh, Calb FLC, ARFGAP1 inh)
Cc1cc(N/N=C/c2cccc(Br)c2)nc2ccccc12	SKKanGAS inh 90.8
COc1ccc(Cn2c(SCc3ccccc3C)nc3cc(OC)c(OC)cc3c2=N)cc1	SKKanGAS inh 60
O=C(Nc1cc(S(=O)(=O)Nc2ccc(Cl)cc2)ccc1N1CCCCC1)c1ccc(F)cc1	SKKanGAS inh 55
CCc1nc(SCC(=O)N2c3ccccc3CC2C)c2c(C)c(C)sc2n1 (centres undefined)	SKKanGAS inh 50
O=C(Nc1nnc(SCc2ccccc2Cl)s1)C1COc2ccccc2O1 (centres undefined)	SKKanGAS inh 68.7
Clc1cccc(Cl)c1C1Nc2cccc3cccc(c23)N1	SKKanGAS inh 58.8
Cc1ccccc1C(=O)N1CCN(c2ccc(NC(=S)NC(=O)c3ccco3)cc2)CC1	none (no result: Calb FLC)
O=C(CCCCCN1C(=O)C2C3C=CC(C3)C2C1=O)N1CCN(c2ncccn2)CC1 (centres undefined)	none (no result: ASAP1 inh, SKKanGAS inh, Calb FLC, ARFGAP1 inh)
COc1cc(OC)c2c(O)c3c(=O)cc(C)oc3c(-c3c(OC)cc4cc5c(c(O)c4c3O)C(=O)CC(C)(O)O5)c2c1 (centres undefined)	none (no result: ASAP1 inh, SKKanGAS inh, Calb FLC, ARFGAP1 inh)
COc1ccc(-c2cc3nc(NCC4CCCCC4)n(C)c(=O)c3s2)cc1OC	none (no result: SKKanGAS inh, Calb FLC)
COC(=O)[C@]12C[C@H](CC(=O)N3CCSCC3)C(=O)N(CCc3ccc(OC)c(OC)c3)C1=C[C@H](C(C)(C)C)O[C@@H]2C	none (no result: ASAP1 inh, SKKanGAS inh, Calb FLC, ARFGAP1 inh)
CSc1nc(N(C)CCO)c2sc3nc(-c4ccco4)c4c(c3c2n1)CCC4	none (no result: sPLA2-III inh, ASAP1 inh, ARFGAP1 inh)
O=C(Nc1ccccc1)OC1CCC2CC1CCC2OC(=O)Nc1ccccc1 (centres undefined)	SKKanGAS inh 52
O=S1(=O)C=CCN1Cc1cn(Cc2ccc(Cl)cc2)nn1	none (no result: ASAP1 inh, SKKanGAS inh, Calb FLC, ARFGAP1 inh)
O=C(CSc1nc2nc(-c3cccs3)cc(C(F)(F)F)c2c(=O)[nH]1)Nc1ccc(F)c(F)c1	SKKanGAS inh 88
CCc1nc2ccc(C(=O)Nc3cccc(OC)c3)cn2c1N(CC)Cc1cccc(Br)c1	none (no result: SKKanGAS inh, Calb FLC)
Cc1cc(Br)cn2c(Cc3cccc(Cl)c3)c(C3CCCCC3)nc12	none (no result: SKKanGAS inh, Calb FLC)
Cn1c(CNC(=O)CNC(=O)c2ccc(F)cc2)cc(=O)n(C)c1=O	SKKanGAS inh 56
O=C(NC(=S)Nc1ccc(F)c(Cl)c1)C1CC1	none
